# According to PMC2637182 (Journal of the American Chemical Society, 2008):
# Experiments:
# Assay in all cases: Continuous fluorescence kinase assay, kinetic parameters of the substrate
# Format in all cases: biochemical
# Src = Src (Homo sapiens, UniProt P12931); conditions: for Km / Vmax: initial slopes, direct fit of ν vs [S], Briggs-Haldane equation, mean ± s.e.m. of triplicate, SEM; for Catalytic Efficiency: kcat/KM (min^-1 μM^-1) normalized to the BTF substrate
# Procedure, shortened: (§1)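 Sox-labelled peptide substrates were phosphorylated by the kinase and monitored continuously by fluorescence (λex 360 nm, λem 485 nm) in a fluorometer or a 96-well plate reader. KM and Vmax came from initial slopes, corrected for substrate and product fluorescence, and a direct Briggs-Haldane fit of ν vs [S]. Values are mean ± s.e.m. of triplicates. kcat/KM was normalized to the BTF substrate within each kinase.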
# MK2 = MK2 (Homo sapiens, UniProt P49137); conditions: initial slopes, direct fit of ν vs [S], Briggs-Haldane equation, mean ± s.e.m. of triplicate, SEM
# Procedure, shortened: (§2)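 Sox-containing peptide substrate becomes fluorescent on phosphorylation through Mg2+ chelation-enhanced fluorescence. Fluorescence was read continuously at λex 360 nm and λem 485 nm. Reaction components were simply mixed, and the reaction was run in a fluorometer or in a 96-well fluorescence plate reader. Rates at varied substrate levels were fitted directly as ν vs [S] to the Briggs-Haldane equation. Each was run in triplicate.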
# PKA = PKA (Homo sapiens, UniProt P17612); conditions: for Km / Vmax: initial slopes, direct fit of ν vs [S], Briggs-Haldane equation, mean ± s.e.m. of triplicate, SEM
# Procedure, shortened: as §1
# Akt1 = Akt1 (Homo sapiens, UniProt P31749); conditions: initial slopes, direct fit of ν vs [S], Briggs-Haldane equation, mean ± s.e.m. of triplicate, SEM
# Procedure, shortened: as §2
# Pim2 = Pim2 (Homo sapiens, UniProt Q9P1W9); conditions: initial slopes, direct fit of ν vs [S], Briggs-Haldane equation, mean ± s.e.m. of triplicate, SEM
# Abl = Abl (Homo sapiens, UniProt P00519); conditions: initial slopes, direct fit of ν vs [S], Briggs-Haldane equation, mean ± s.e.m. of triplicate, SEM
# Procedure, shortened: as §2
# PKCβI = PKCβI (Homo sapiens, UniProt P05771)
# IRK = IRK (Homo sapiens, UniProt P06213); conditions: for Km / Vmax: initial slopes, direct fit of ν vs [S], Briggs-Haldane equation, mean ± s.e.m. of triplicate, SEM; for Catalytic Efficiency: kcat/KM (min^-1 μM^-1) normalized to the BTF substrate
# Procedure, shortened: as §1
# PKCδ = PKCδ (Homo sapiens, UniProt Q05655)
# [1] = initial slopes, direct fit of ν vs [S], Briggs-Haldane equation, mean ± s.e.m. of triplicate, NS = Not a Substrate, SEM
# Sequence of PKCβI (P05771 whole entry): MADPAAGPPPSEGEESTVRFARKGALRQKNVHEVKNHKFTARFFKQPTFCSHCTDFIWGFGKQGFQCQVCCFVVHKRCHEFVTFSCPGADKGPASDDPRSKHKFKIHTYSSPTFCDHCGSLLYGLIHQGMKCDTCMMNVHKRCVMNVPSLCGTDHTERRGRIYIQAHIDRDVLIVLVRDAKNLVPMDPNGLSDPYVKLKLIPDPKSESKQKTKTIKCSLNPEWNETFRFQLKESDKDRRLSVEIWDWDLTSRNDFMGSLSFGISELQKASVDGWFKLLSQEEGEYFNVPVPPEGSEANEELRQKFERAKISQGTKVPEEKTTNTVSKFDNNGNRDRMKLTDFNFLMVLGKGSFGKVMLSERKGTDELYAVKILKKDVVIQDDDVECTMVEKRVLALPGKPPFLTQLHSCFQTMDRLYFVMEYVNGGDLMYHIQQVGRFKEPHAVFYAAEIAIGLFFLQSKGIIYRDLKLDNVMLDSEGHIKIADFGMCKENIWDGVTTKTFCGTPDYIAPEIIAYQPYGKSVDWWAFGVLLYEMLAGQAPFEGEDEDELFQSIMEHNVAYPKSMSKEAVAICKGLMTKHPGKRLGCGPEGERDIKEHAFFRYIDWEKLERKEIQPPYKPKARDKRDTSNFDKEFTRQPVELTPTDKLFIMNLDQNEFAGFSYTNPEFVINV
# Sequence of IRK (P06213 1012-1310 limits assumed): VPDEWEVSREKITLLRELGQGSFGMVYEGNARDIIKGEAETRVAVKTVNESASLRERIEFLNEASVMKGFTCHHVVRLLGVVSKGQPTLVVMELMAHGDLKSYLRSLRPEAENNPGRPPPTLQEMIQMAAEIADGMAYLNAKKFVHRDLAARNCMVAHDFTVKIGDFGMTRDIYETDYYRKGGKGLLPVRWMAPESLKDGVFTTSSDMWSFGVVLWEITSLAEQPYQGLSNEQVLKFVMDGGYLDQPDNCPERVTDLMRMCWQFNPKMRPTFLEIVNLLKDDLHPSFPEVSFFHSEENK
# Sequence of PKCδ (Q05655 whole entry): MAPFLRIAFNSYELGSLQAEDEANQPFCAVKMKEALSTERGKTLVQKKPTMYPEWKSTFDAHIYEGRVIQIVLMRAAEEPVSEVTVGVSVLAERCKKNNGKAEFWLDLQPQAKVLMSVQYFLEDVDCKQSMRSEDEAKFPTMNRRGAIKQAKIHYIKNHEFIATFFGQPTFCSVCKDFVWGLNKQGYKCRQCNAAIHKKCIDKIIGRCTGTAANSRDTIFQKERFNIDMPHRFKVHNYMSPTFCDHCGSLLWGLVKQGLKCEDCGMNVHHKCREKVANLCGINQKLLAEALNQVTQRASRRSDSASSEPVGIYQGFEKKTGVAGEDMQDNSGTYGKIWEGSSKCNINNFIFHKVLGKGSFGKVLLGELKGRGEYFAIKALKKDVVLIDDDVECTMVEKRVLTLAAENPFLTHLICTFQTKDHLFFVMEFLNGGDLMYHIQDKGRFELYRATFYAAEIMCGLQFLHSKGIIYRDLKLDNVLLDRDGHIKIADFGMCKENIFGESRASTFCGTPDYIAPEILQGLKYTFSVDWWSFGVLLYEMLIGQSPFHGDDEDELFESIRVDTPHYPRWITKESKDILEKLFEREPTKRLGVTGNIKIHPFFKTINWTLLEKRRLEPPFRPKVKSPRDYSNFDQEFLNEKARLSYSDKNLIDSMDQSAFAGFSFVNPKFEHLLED
# Sequence of Akt1 (P31749 whole entry, species assumed): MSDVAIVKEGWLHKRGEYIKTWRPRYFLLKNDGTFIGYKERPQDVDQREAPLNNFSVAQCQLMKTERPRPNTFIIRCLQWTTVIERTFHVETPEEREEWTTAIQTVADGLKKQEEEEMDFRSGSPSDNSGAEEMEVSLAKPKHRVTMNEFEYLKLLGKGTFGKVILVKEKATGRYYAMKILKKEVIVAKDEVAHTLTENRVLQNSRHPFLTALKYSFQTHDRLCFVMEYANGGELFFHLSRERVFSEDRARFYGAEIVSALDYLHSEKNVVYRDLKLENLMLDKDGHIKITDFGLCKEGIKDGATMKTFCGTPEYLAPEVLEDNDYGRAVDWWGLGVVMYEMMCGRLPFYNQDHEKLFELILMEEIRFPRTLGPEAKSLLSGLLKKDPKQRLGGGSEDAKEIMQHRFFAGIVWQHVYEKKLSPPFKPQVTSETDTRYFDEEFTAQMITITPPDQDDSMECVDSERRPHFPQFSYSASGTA
# Sequence of MK2 (P49137 whole entry, species assumed): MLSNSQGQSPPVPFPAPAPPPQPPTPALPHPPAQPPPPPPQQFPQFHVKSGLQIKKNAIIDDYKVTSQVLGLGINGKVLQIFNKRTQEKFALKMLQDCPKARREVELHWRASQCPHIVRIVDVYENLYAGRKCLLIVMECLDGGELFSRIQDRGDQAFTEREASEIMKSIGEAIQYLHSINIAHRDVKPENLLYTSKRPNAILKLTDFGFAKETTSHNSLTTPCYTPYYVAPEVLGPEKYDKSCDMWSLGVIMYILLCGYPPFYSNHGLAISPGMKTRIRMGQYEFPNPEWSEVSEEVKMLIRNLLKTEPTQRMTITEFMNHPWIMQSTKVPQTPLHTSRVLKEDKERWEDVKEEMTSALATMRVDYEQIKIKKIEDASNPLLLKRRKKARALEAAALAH
# Sequence of Pim2 (Q9P1W9 whole entry, species assumed): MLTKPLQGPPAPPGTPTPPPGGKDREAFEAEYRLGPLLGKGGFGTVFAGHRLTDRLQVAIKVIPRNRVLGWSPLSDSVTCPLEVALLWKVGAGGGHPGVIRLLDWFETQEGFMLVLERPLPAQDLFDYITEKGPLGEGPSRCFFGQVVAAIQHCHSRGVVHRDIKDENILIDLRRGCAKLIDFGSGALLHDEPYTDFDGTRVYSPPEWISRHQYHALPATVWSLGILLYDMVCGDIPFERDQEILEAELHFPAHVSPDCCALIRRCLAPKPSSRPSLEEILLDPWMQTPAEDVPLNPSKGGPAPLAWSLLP
# Sequence of Abl (P00519 whole entry, species assumed): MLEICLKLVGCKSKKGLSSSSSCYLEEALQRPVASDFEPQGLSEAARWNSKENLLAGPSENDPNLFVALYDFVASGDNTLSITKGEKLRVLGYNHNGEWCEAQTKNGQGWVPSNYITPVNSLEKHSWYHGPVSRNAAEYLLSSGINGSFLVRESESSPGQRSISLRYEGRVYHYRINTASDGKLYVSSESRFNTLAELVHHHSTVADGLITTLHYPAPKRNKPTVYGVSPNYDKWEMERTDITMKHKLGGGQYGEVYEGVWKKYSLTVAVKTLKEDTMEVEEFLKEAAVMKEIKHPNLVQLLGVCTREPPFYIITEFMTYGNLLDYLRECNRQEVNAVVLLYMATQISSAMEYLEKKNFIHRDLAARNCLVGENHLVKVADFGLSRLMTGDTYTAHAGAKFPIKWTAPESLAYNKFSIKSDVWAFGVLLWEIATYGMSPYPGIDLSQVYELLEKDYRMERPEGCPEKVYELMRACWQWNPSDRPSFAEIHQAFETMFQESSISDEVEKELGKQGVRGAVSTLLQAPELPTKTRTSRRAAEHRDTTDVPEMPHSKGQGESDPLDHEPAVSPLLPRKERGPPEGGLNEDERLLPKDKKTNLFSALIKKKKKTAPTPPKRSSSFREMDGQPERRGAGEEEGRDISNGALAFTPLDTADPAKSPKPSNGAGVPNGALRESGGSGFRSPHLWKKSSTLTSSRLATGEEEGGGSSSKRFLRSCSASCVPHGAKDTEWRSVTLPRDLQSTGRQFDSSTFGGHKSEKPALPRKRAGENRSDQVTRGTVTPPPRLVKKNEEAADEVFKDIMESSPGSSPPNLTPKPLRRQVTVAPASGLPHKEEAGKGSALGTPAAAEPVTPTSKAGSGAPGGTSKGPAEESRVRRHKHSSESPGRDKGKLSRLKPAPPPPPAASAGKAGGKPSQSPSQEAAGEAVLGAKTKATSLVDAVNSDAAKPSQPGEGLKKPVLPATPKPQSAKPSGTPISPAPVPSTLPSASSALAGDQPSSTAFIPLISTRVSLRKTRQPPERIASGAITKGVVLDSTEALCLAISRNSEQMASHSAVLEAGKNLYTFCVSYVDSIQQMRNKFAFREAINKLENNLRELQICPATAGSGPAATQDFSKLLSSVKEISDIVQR
substance,measurement,setting,value
Ac-AEE-CSox-IY*GEFEAKKKK-CONH2 [Src RDF],Km,Src,7 ± 1 µM
same,Vmax,Src,3.4 ± 0.2 µmol/mg/min
same,Catalytic Efficiency,Src,28
Ac-AHLQRQLS*I-CSox-HH-CONH2 [MK2 RDF],Km,MK2,1.2 ± 0.2 µM
same,Vmax,MK2,1.3 ± 0.1 µmol/mg/min
Ac-ALRRAS*L-CSox-AA-CONH2 [PKA RDF],Km,PKA,2.6 ± 0.3 µM
same,Vmax,PKA,17.9 ± 0.8 µmol/mg/min
same,Catalytic Efficiency,PKA; kcat/KM (min^-1 μM^-1) normalized to the BTF substrate,1
Ac-ARKRERAYS*F-CSox-HHA-CONH2 [Akt1 RDF],Km,Akt1,0.69 ± 0.11 µM
same,Vmax,Akt1,2.5 ± 0.2 µmol/mg/min
Ac-ARKRRRHPS*G-CSox-PTA-CONH2 [Pim2 RDF],Km,Pim2,1.4 ± 0.1 µM
same,Vmax,Pim2,0.67 ± 0.02 µmol/mg/min
Ac-E-CSox-IY*AAPFAKKK-CONH2 [Abl RDF],Km,Abl,10.5 ± 1.5 µM
same,Vmax,Abl,19.1 ± 1.0 µmol/mg/min
Ac-LKR-CSox-AS*FKKFA-CONH2 [PKCβI RDF],turnover by the kinase (in words),PKCβI; Figure S3,excellent substrates
same,Km,PKCβI; [1],0.81 ± 0.18 µM
same,Vmax,PKCβI; [1],0.76 ± 0.06 µmol/mg/min
Ac-LRRAS*L-DPro-Sox-G-CONH2 [PKA BTF],Km,PKA,2.7 ± 0.4 µM
same,Vmax,PKA,26.5 ± 1.1 µmol/mg/min
Ac-R-CSox-DY*-Nle-TMQIGKK-CONH2 [IRK RDF],Km,IRK,27.1 ± 3.9 µM
same,Vmax,IRK,6.3 ± 0.4 µmol/mg/min
same,Catalytic Efficiency,IRK,1
Ac-RKRKGS*F-CSox-YGG-CONH2 [PKCδ RDF],turnover by the kinase (in words),PKCδ; Figure S3,excellent substrates
same,Km,PKCδ; [1],0.48 ± 0.07 µM
same,Vmax,PKCδ; [1],0.39 ± 0.02 µmol/mg/min
Ac-Sox-PEIY*GEFEAKKKK-CONH2 [Src BTF],Km,Src,30.7 ± 5.8 µM
same,Vmax,Src,0.54 ± 0.04 µmol/mg/min
same,Catalytic Efficiency,Src,1
Ac-Sox-PGDY*-Nle-TMQIGKK-CONH2 [IRK BTF],Km,IRK,25.7 ± 0.7 µM
same,Vmax,IRK,7.3 ± 2.2 µmol/mg/min
same,Catalytic Efficiency,IRK,1
